Measured values pooled from the literature.
pIC50: −log10 of the molar value.
SLCO1B3: Solute carrier organic anion transporter family member 1B3 (SLCO1B3, Homo sapiens, UniProt Q9NPD5)

Structure (SMILES)	target or system	assay	system	setting	quantity	value
Oc1ccc(-c2nc(N3CCC(c4ccccn4)C3)c3ccccc3n2)cc1 (centres unmarked)	–	metabolic stability	human, liver microsomes	–	microsomal CLint	99 µL/min/mg
COc1cc(C(=O)NC2CCN(C)CC2)c(F)cc1Nc1ncc(C(F)(F)F)c(Oc2cccc3c2C(=O)N(C)C3)n1	–	–	human, plasma	oral, 200 mg, multiple doses, once daily, patients	CL/F	160 mL/min
CN(C(=O)n1cnc(-c2ccc[n+]([O-])c2)c1)C1CCCCC1	SLCO1B3	transporter uptake, inhibitor	HEK293	1 µg/mL	inhibition	11%
COc1ccnc(-c2nc3ccccn3c2Nc2ccc(F)cc2)c1	–	metabolic stability	rat, hepatocytes	–	hepatocyte CLint	190 µL/min/10⁶ cells
CN(CCC(=O)O)C(=O)c1ccc2c(c1)CC[C@@H]1[C@@H]2CC[C@]2(C)C(c3cncc(F)c3)=CC[C@@H]12	SLCO1B3	transporter uptake, inhibitor	–	–	pIC50	4.39
Cc1ccc(C(=O)N(CCCN)[C@@H](c2oc3cc(Cl)ccc3c(=O)c2Cc2ccccc2)C(C)C)cc1	–	–	human, plasma	intravenous, 4 mg/m², single dose, patients, infusion	clearance	24.8 mL/min
COc1ccnc(-c2nc3ccccn3c2N(C)c2ccc(F)cc2)c1	–	metabolic stability	rat, hepatocytes	–	hepatocyte CLint	> 300 µL/min/10⁶ cells
c1cnc2ccc(Nc3nc(NC4CC4)c4nc[nH]c4n3)cc2c1	–	–	human, plasma	oral, 50 mg/m², patients	CL/F	3180 mL/min
C[C@H]1C[C@H]2[C@@H]3CCC4=CC(=O)C=C[C@]4(C)[C@@]3(Cl)[C@@H](O)C[C@]2(C)[C@@]1(O)C(=O)CO	SLCO1B3	transporter uptake, inhibitor	–	–	pIC50	5.85
Fc1ccc(Nc2c(Cn3cccn3)nc3ccccn23)cc1	–	metabolic stability	rat, hepatocytes	–	hepatocyte CLint	51 µL/min/10⁶ cells
O=C(O[C@H]1[C@@H]2C=CO[C@@H](O[C@@H]3O[C@H](CO)[C@@H](O)[C@H](O)[C@H]3O)[C@@H]2[C@@]2(CO)O[C@@H]12)c1ccc(O)cc1	SLCO1B3	transporter uptake, substrate	HEK293	5 min	Km	502 µM
